pIC50: −log10 of the molar value.
Columns and labels:
[1] = Ratio of drug level in brain to plasma in Sprague-Dawley rat at 5 mg/kg, iv; format: ADME, organism-based; design: dose 5 mg/kg, route intravenous
Method in brief: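 Male Sprague-Dawley rats received a single iv dose of 5 mg/kg as a solution in DMSO (n = 3). Plasma and nonperfused whole brain were collected 30 min after dosing. Total compound concentration was measured by HPLC and expressed as a brain-to-plasma ratio.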

[2] = biological target: T1, Transient receptor potential cation channel subfamily V member 1 (Rattus norvegicus, UniProt O35433); assay: Antagonist activity at rat TRPV1 expressed in CHO cells assessed as inhibition of capsaicin-induced calcium influx; format: functional, cell-based
Method in brief: (§1)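 CHO cells stably expressing rat TRPV1. Uptake of 45Ca2+ was triggered by capsaicin (500 nM) or by acid (pH 5), and test compounds were run over a concentration range. IC50 values are the mean ± SEM of at least two experiments, with triplicate wells at each concentration.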

[3] = biological target: T1, Transient receptor potential cation channel subfamily V member 1; assay: Antagonist activity at rat TRPV1 expressed in CHO cells assessed as inhibition of pH 5 acid-induced calcium influx; format: functional, cell-based; method in brief: as §1
Rattus norvegicus [4] = assay: Inhibition of capsaicin-induced flinching in Sprague-Dawley rat at 10 mg/kg, po administered 1 hr before capsaicin challenge; format: functional
Method in brief: (§2)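 Rats received the test compound orally, then capsaicin. In vivo on-target activity was scored as percent inhibition of the capsaicin-evoked flinching response.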

[5] = Drug level in blood of Sprague-Dawley rat with capsaicin-induced flinching at 10 mg/kg, po administered 1 hr before capsaicin challenge; format: ADME, organism-based; design: dose 10 mg/kg, route oral; conditions: read-out: Drug uptake
Rattus norvegicus [6] = assay: Toxicity assessed as increase in body core temperature in Sprague-Dawley rat at 10 mg/kg, po by radiotelemetry relative to control; format: organism-based; design: dose 10 mg/kg, route oral; conditions: in vivo
Blood [7] = assay: Drug level in blood of Sprague-Dawley rat telemetry model at 10 mg/kg, po; format: ADME, organism-based; design: dose 10 mg/kg, route oral; conditions: in vivo
Rattus norvegicus [8] = assay: Inhibition of capsaicin-induced flinching in Sprague-Dawley rat at 3 mg/kg, po administered 1 hr before capsaicin challenge; format: functional; method in brief: as §2
[9] = Drug level in blood of Sprague-Dawley rat with capsaicin-induced flinching at 3 mg/kg, po administered 1 hr before capsaicin challenge; format: ADME, organism-based; design: dose 3 mg/kg, route oral; conditions: read-out: Drug uptake
Rattus norvegicus [10] = assay: Inhibition of capsaicin-induced flinching in Sprague-Dawley rat at 1 mg/kg, po administered 1 hr before capsaicin challenge; format: functional; method in brief: as §2
[11] = Drug level in blood of Sprague-Dawley rat with capsaicin-induced flinching at 1 mg/kg, po administered 1 hr before capsaicin challenge; format: ADME, organism-based; design: dose 1 mg/kg, route oral; conditions: read-out: Drug uptake
Rattus norvegicus [12] = assay: Toxicity assessed as increase in body core temperature in Sprague-Dawley rat at 3 mg/kg, po by radiotelemetry relative to control; format: organism-based; design: dose 3 mg/kg, route oral; conditions: in vivo
Blood [13] = assay: Drug level in blood of Sprague-Dawley rat telemetry model at 3 mg/kg, po; format: ADME, organism-based; design: dose 3 mg/kg, route oral; conditions: in vivo
Rattus norvegicus [14] = assay: Inhibition of capsaicin-induced flinching in Sprague-Dawley rat at 0.3 mg/kg, po administered 1 hr before capsaicin challenge; format: functional; method in brief: as §2
[15] = Drug level in blood of Sprague-Dawley rat with capsaicin-induced flinching at 0.3 mg/kg, po administered 1 hr before capsaicin challenge; format: ADME, organism-based; design: dose 0.3 mg/kg, route oral; conditions: read-out: Drug uptake
Blood [16] = assay: Drug level in blood of Sprague-Dawley rat telemetry model at 1 mg/kg, po; format: ADME, organism-based; design: dose 1 mg/kg, route oral; conditions: in vivo
Rattus norvegicus [17] = assay: Toxicity assessed as increase in body core temperature in Sprague-Dawley rat at 1 mg/kg, po by radiotelemetry relative to control; format: organism-based; design: dose 1 mg/kg, route oral; conditions: in vivo
Rattus norvegicus [18] = assay: Toxicity assessed as increase in body temperature in Sprague-Dawley rat at 0.1 to 3 mg/kg, po after 60 mins; format: organism-based; design: dose 0.1-3 mg/kg, route oral; conditions: in vivo, 1 h
Method in brief: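 Rodents were dosed orally at 0.1–3 mg/kg. Body temperature was recorded 60 min after drug administration and compared across doses.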

[19] = biological target: T2, Transient receptor potential cation channel subfamily V member 1 (Homo sapiens, UniProt Q8NER1); assay: Antagonist activity at human TRPV1 assessed as inhibition of low pH-induced calcium influx; format: functional
Rattus norvegicus [20] = assay: Inhibition of capsaicin-induced flinching in po dosed rat; format: functional, organism-based; method in brief: as §2
[21] = biological target: T2, Transient receptor potential cation channel subfamily V member 1; assay: Antagonist activity at human TRPV1 assessed as inhibition of capsaicin-induced calcium influx; format: functional

T1 sequence (O35433 whole entry): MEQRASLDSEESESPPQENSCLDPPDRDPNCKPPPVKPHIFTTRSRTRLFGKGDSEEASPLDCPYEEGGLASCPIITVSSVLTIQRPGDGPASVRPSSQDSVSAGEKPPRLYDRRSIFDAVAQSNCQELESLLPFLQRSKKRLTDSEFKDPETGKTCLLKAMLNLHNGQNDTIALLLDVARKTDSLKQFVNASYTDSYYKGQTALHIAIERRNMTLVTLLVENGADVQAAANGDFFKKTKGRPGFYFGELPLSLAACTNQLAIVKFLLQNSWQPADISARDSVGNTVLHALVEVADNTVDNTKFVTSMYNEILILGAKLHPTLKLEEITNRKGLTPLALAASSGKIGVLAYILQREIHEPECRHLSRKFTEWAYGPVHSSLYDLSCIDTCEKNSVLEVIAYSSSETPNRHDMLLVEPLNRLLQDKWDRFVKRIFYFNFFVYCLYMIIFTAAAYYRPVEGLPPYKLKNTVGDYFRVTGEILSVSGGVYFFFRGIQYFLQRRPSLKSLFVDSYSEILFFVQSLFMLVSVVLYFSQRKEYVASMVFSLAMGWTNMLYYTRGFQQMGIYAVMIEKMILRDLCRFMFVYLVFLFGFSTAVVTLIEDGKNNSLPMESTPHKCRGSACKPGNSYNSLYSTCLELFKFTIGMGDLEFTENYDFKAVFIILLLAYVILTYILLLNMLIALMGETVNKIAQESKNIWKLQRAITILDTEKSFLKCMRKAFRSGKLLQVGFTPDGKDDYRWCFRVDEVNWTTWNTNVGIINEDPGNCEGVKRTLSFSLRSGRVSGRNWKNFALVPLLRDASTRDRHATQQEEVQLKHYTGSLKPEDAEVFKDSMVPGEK
T2 sequence (Q8NER1 whole entry): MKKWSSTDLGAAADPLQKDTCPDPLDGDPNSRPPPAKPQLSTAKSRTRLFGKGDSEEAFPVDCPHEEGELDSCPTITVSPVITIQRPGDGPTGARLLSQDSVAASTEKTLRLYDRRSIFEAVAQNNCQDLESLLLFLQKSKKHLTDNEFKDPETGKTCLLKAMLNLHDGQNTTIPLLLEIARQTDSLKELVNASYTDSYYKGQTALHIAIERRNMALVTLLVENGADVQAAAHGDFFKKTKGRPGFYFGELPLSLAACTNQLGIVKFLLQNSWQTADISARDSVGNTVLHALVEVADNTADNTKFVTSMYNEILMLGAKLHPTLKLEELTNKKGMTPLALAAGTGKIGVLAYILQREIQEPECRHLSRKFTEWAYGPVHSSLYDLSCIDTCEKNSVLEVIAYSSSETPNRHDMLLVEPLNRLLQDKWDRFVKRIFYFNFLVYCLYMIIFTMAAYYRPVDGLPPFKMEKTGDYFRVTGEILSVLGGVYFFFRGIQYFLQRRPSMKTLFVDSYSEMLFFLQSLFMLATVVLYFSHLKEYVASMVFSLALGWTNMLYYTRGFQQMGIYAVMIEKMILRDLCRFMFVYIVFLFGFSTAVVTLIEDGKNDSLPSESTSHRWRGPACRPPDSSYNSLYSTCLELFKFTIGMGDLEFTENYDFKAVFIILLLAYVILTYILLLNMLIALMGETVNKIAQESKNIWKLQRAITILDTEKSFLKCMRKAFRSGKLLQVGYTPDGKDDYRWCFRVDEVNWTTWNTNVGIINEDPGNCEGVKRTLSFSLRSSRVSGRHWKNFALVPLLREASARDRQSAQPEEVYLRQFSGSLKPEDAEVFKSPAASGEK

Row | Structure (SMILES) | Kp [1] | pIC50 [2] | pIC50 [3] | also measured
1 | Nc1nc2c(Oc3cc(-c4ccc(C(F)(F)F)cc4)ncn3)cccc2[nH]c1=O | 0.4 | – | – | –
2 | CC(=O)Nc1nc2c(Oc3cc(-c4ccc(C(F)(F)F)cc4)nc(N)n3)cccc2s1 | 0.44 | – | – | –
3 | CC(=O)Nc1nc2c(Oc3cc(-c4ccc(C(F)(F)F)cc4NC(=O)NC(C)(C)C)ncn3)cccc2s1 | 0.19 | 8.62 | 8.22 | –
4 | CC(C)(C)NC(=O)Nc1cc(C(F)(F)F)ccc1-c1cc(Oc2cccc3[nH]c(=O)c(N)nc23)ncn1 | 0.04 | 8.39 | 8.28 | inhibition in vivo at 10 mg/kg (Rattus norvegicus [4]): 43%; concentration at 1 h [5]: 196 ng/mL
5 | Nc1nc2c(Oc3cc(-c4ccc(C(F)(F)F)cc4NC(=O)c4ccncc4)ncn3)cccc2[nH]c1=O | 0.07 | 8.48 | 8.68 | inhibition in vivo at 10 mg/kg (Rattus norvegicus [4]): 50%; concentration at 1 h [5]: 0.82 ng/mL
6 | COC[C@H](C)Nc1nc(Oc2cccc3[nH]c(=O)c(N)nc23)cc(-c2ccc(C(F)(F)F)nc2N)n1 | 0.04 | 8.36 | 8.19 | inhibition in vivo at 10 mg/kg (Rattus norvegicus [4]): 23%; concentration at 1 h [5]: 5.48 ng/mL
7 | COC[C@H](C)Nc1nc(Oc2cccc3[nH]c(=O)c(N)nc23)cc(-c2ccc(C(F)(F)F)cc2N)n1 | 0.07 | 8.42 | 8.57 | inhibition in vivo at 10 mg/kg (Rattus norvegicus [4]): 95%; Activity (Rattus norvegicus [6]): 1.2 °C; concentration at 1 h [5]: 342 ng/mL; Drug uptake (Blood [7]): 289.24 ng/mL
8 | Nc1nc(Oc2cccc3[nH]c(=O)c(N)nc23)cc(-c2ccc(C(F)(F)F)cc2)n1 | 0.07 | 8.43 | 8.59 | –
9 | CC(O)CCNc1nc(Oc2cccc3[nH]c(=O)c(N)nc23)cc(-c2ccc(C(F)(F)F)cc2)n1 (configuration not stated) | 0.03 | 7.79 | 8.06 | inhibition in vivo at 10 mg/kg (Rattus norvegicus [4]): 72%; concentration at 1 h [5]: 494 ng/mL
10 | CC(Nc1nc(Oc2cccc3[nH]c(=O)c(N)nc23)cc(-c2ccc(C(F)(F)F)cc2)n1)c1ccccn1 (configuration not stated) | 0.04 | 8.55 | 8.24 | inhibition in vivo at 10 mg/kg (Rattus norvegicus [4]): 94%; Activity (Rattus norvegicus [6]): 0.5 °C; concentration at 1 h [5]: 267 ng/mL; Drug uptake (Blood [7]): 241.9 ng/mL
11 | CC(=O)Nc1nc2c(Oc3cc(-c4ccc(C(F)(F)F)cc4N)ncn3)cccc2s1 | 0.93 | 7.80 | 8.44 | –
12 | CC(C)(C)CN1CCCCC1CNc1nc(Oc2cccc3[nH]c(=O)c(N)nc23)cc(-c2ccc(C(F)(F)F)cc2)n1 (configuration not stated) | 0.24 | 8.70 | 8.68 | –
13 | Nc1nc2c(Oc3cc(-c4ccc(C(F)(F)F)nc4NCCN4CCOCC4)ncn3)cccc2[nH]c1=O | 0.04 | 8.66 | 7.73 | inhibition in vivo at 3 mg/kg (Rattus norvegicus [8]): 60%; concentration at 1 h [9]: 67.1 ng/mL
14 | COCCNc1nc(Oc2cccc3[nH]c(=O)c(N)nc23)cc(-c2ccc(C(F)(F)F)cc2N)n1 | 0.1 | 8.37 | 8.23 | inhibition in vivo at 10 mg/kg (Rattus norvegicus [4]): 71%; concentration at 1 h [5]: 298 ng/mL
15 | Nc1cc(C(F)(F)F)ccc1-c1cc(Oc2cccc3[nH]c(=O)c(N)nc23)ncn1 | 0.23 | 8.82 | 8.41 | –
16 | Nc1nc(Oc2cccc3[nH]c(=O)c(N)nc23)cc(-c2ccc(C(F)(F)F)cc2N)n1 | 0.04 | 7.46 | 7.21 | –
17 | CC(=O)Nc1nc2c(Oc3cc(-c4ccc(C(F)(F)F)cc4)ncn3)cccc2s1 [AMG-517] | – | – | – | Activity (Rattus norvegicus [18]): Active; pIC50 [19]: 9.22; EC50 (Rattus norvegicus [20]): 0.33 mg/kg; pIC50 [21]: 9.10

More lines, in order of rising pIC50 [2], values ahead:

Row | Kp [1] | pIC50 [2] | pIC50 [3] | Structure (SMILES) | also measured
18 | 0.09 | 8.96 | 9.10 | Nc1nc2c(Oc3cc(-c4ccc(C(F)(F)F)nc4N[C@@H]4CCOC4)ncn3)cccc2[nH]c1=O | inhibition in vivo at 3 mg/kg (Rattus norvegicus [8]): 30%; concentration at 1 h [9]: 32.8 ng/mL
19 | 0.25 | 9.05 | 8.77 | CC(C)CN1CCCCC1CNc1nc(C(F)(F)F)ccc1-c1cc(Oc2cccc3[nH]c(=O)c(N)nc23)ncn1 (configuration not stated) | –
20 | 0.11 | 9.10 | 8.57 | Nc1nc(C(F)(F)F)ccc1-c1cc(Oc2cccc3[nH]c(=O)c(N)nc23)ncn1 | Activity (Rattus norvegicus [6]): 1.1 °C; Drug uptake (Blood [7]): 1129.62 ng/mL; inhibition in vivo at 3 mg/kg (Rattus norvegicus [8]): 100%; concentration at 1 h [9]: 252 ng/mL
21 | 0.19 | 9.10 | 9.00 | COC[C@H](C)Nc1nc(Oc2cccc3[nH]c(=O)c(N)nc23)cc(-c2ccc(C(F)(F)F)cc2)n1 | –
22 | 0.21 | 9.15 | 9.15 | Nc1nc2c(Oc3cc(-c4ccc(C(F)(F)F)cc4NC(=O)c4ccccn4)ncn3)cccc2[nH]c1=O | –
23 | 0.04 | 9.15 | 8.89 | COCCNc1nc(C(F)(F)F)ccc1-c1cc(Oc2cccc3[nH]c(=O)c(N)nc23)ncn1 | inhibition in vivo at 1 mg/kg (Rattus norvegicus [10]): 100%; concentration at 1 h [11]: 19 ng/mL; Activity (Rattus norvegicus [12]): 0.6 °C; Drug uptake (Blood [13]): 25.35 ng/mL
24 | 0.05 | 9.22 | 9.10 | COCCNc1nc(Oc2cccc3[nH]c(=O)c(N)nc23)cc(-c2ccc(C(F)(F)F)cc2)n1 | inhibition in vivo at 0.3 mg/kg (Rattus norvegicus [14]): 93%; concentration at 1 h [15]: 24.9 ng/mL; inhibition in vivo at 1 mg/kg (Rattus norvegicus [10]): 100%; Drug uptake (Blood [16]): 100.29 ng/mL; Activity (Rattus norvegicus [17]): 0.7 °C
25 | 0.15 | 9.52 | 9.52 | COC[C@@H](C)Nc1nc(Oc2cccc3[nH]c(=O)c(N)nc23)cc(-c2ccc(C(F)(F)F)cc2)n1 | –
